Experimental data published in ChEMBL document CHEMBL6071141, “In vitro and in vivo evaluation of Bombesin-MMAE conjugates for targeted tumour therapy” (Eur J Med Chem, 2024).

Key:
[1] = Metabolic stability in mouse plasma assessed as half life at 5 uM measured upto 24 hrs by LC-HRMS analysis; format: ADME, cell-free
Procedure, shortened: (§1)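 Conjugates at 5 μM were incubated in human or mouse plasma at 37 °C, in duplicate. Samples were taken at t0, 0.25, 0.5, 1, 2, 4 and 24 h and quenched with 1 % formic acid in MeCN (2× volume). After centrifugation (14000 rpm, 4 °C), supernatants were diluted 1:1 with water and analysed by LC-HRMS.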

[2] = Displacement of 125 I- [Tyr4] from bombesin receptor 1 (unknown origin) assessed as inhibition by radioligand competitive binding assay; parameters: species or system Homo sapiens
[3] = Metabolic stability in human plasma assessed as half life at 5 uM measured upto 24 hrs by LC-HRMS analysis; format: ADME, cell-free; procedure, shortened: as §1
[4] = target: T1, Bombesin receptor subtype-3 (Homo sapiens, UniProt P32247); assay: Displacement of 125 I- [Tyr4] from bombesin receptor 3 (unknown origin) assessed as inhibition by radioligand competitive binding assay
T1 sequence (P32247 whole entry): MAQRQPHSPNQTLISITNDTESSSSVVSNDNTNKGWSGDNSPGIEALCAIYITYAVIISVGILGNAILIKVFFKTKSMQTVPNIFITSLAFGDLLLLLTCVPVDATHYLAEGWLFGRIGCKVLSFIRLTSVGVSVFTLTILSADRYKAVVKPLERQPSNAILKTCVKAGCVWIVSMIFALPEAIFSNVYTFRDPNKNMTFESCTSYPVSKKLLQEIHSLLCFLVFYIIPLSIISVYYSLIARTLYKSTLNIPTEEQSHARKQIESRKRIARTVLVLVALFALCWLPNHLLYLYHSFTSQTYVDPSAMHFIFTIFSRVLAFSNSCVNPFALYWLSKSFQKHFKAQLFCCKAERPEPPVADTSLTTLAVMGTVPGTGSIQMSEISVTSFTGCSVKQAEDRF

[5] = target: T2, Gastrin-releasing peptide receptor (Homo sapiens, UniProt P30550); assay: Displacement of 125 I- [Tyr4] from bombesin receptor 2 (unknown origin) assessed as inhibition by radioligand competitive binding assay
[6] = target: T2, Gastrin-releasing peptide receptor; assay: Displacement of 125 I- [Tyr4] from bombesin receptor 2 in human MDA-MB-231 cells assessed as inhibition by radioligand displacement assay; format: cell-based
Procedure, shortened: (§2)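 Competition binding on membrane preparations from PC-3 or MDA-MB-231 cells against ¹²⁵I-[Tyr⁴]-bombesin, with conjugates at 10 μM–10 pM. IC50 was taken as the concentration giving 50 % inhibition of tracer binding.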

[7] = Cytotoxicity against human PC-3 cells assessed as inhibition of cell growth incubated with compound for 72 hrs followed by further incubated for 72 hrs (single treatment) by CellTiter 96 aqueous assay; format: toxicity, cell-based
Procedure, shortened: (§3)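 PC-3 or MDA-MB-231 cells were treated the day after seeding with serial dilutions, from 2000 nM for conjugates and 100 nM for MMAE, for 72 h. Then the assay was stopped, or run 72 h more after a medium change (single) or re-treatment (double). Controls got 0.05 % DMSO. Read-out was MTS absorbance at 490 nm after 90 min. IC50 by non-linear regression; ≥2 experiments, triplicates.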

[8] = Cytotoxicity against human MDA-MB-231 cells assessed as inhibition of cell growth incubated with compound for 72 hrs followed by further incubated for 72 hrs (single treatment) by CellTiter 96 aqueous assay; format: toxicity, cell-based; procedure, shortened: as §3
[9] = system: PC-3; assay: Antitumor activity against human PC-3 cells xenografted in mouse assessed as reduction in tumour volume relative to control; format: functional; parameters: scale not given: the % may be the effect or the level left
Procedure, shortened: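 Acute study in mice bearing subcutaneous PC-3 tumours. Single i.p. dose (0.1 mL) 9 days after inoculation, at a mean tumour volume of 62 mm³. Eight per group, randomized. Conjugates at 2 mg/kg MMAE-content, free MMAE at 1 mg/kg, in 5 % DMSO in water; solvent controls. Calliper volume V = ab²×π/6. Sacrifice at 20 % weight loss or 2000 mm³.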

[10] = target: T2, Gastrin-releasing peptide receptor; assay: Displacement of 125 I- [Tyr4] from bombesin receptor 2 in human PC-3 cells assessed as inhibition by radioligand displacement assay; format: cell-based; procedure, shortened: as §2
[11] = Toxicity in mouse xenografted with human PC-3 cells assessed as skin rash at 0.5 mg/kg, ip administered upto 23 days; details: in vivo, 552 h
[12] = Cytotoxicity against human cells MDA-MB-231 assessed as inhibition of cell growth incubated for 72 hrs by CellTiter 96 aqueous assay; format: toxicity, cell-based; details: MDA-MB-231 cells; procedure, shortened: as §3
[13] = Cytotoxicity against human PC-3 cells assessed as inhibition of cell growth incubated for 72 hrs and followed by treated with compound continued incubation for further 72 hrs (double treatment) after retreatment of compound by CellTiter 96 aqueous assay; format: toxicity, cell-based; procedure, shortened: as §3
[14] = system: PC-3; assay: Antitumor activity against human PC-3 cells xenografted with mouse assessed as median survival days at 2 mg/kg, ip (reference value: 33 days)
[15] = Toxicity in mouse xenografted with human PC-3 cells assessed as body weight loss at 1 mg/kg, ip administered relative to control; format: organism-based; details: in vivo, 2 mg/kg, in the assay text read “2 mg/kg” for “1 mg/kg”
Procedure, shortened: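 Toxicity in mice bearing subcutaneous PC-3 tumours after a single i.p. dose 9 days post-inoculation. Free drug at 1 mg/kg, conjugates at 2 mg/kg MMAE-content, in 5 % DMSO in water; solvent controls; eight per group. Body weight followed periodically. Endpoint at 20 % weight loss; behaviour (activity, coat, stool, paleness) also scored.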

[16] = Biodistribution in mouse xenografted with human PC-3 cells assessed as tumour environment incubated for 24 hrs by LC-HRMS; format: ADME, organism-based, Neoplasm; details: in vivo
Procedure, shortened: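 Mice bearing PC-3 xenografts received a single 2 mg/kg i.p. dose. Blood, tumour, liver, kidneys, heart, lungs and pancreas were collected at 1, 6 and 24 h and pooled per group. Tissues were homogenised in water (1:2 w/v) and centrifuged. Released MMAE was measured by LC-HRMS and expressed as %ID/g (n = 3).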

[17] = Cytotoxicity against human PC-3 cells assessed as inhibition of cell growth incubated for 72 hrs by CellTiter 96 aqueous assay; format: toxicity, cell-based; procedure, shortened: as §3
[18] = Cytotoxicity against human MDA-MB-231 cells assessed as inhibition of cell growth incubated for 72 hrs and followed by treated with compound continued incubation for further 72 hrs (double treatment) after retreatment of compound by CellTiter 96 aqueous assay; format: toxicity, cell-based; procedure, shortened: as §3

T2 sequence (P30550 whole entry): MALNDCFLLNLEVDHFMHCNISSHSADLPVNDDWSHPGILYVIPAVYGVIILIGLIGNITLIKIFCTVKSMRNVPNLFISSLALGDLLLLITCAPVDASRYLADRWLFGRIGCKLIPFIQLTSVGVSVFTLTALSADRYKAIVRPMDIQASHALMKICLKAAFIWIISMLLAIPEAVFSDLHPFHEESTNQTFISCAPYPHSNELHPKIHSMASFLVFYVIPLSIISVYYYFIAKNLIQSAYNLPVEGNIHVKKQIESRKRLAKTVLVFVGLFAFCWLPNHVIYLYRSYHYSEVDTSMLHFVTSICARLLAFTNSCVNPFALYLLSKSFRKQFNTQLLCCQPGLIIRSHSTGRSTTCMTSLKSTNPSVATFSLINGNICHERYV

IC50 [2] [nM] | half-life at 5 µM [3] [h] | IC50 [4] [nM] | IC50 [5] [nM] | SMILES | half-life at 5 µM [1] [h] | IC50 [6] [nM] | IC50 at 144 h [7] [nM] | IC50 at 144 h [8] [nM] | Activity [9] [%] | IC50 [10] [nM] | Activity [11] | IC50 at 72 h [12] [nM] | IC50 at 144 h [13] [nM] | Survival [14] [days] | Activity [15] [%] | Drug uptake [16] | IC50 at 72 h [17] [nM] | IC50 at 144 h [18] [nM]
> 10000 | ≥ 5 | > 1000 | 20.5 | CC(=O)N[C@@H](CS)C(=O)N[C@H](Cc1ccccc1)C(=O)N[C@@H](CCC(N)=O)C(=O)N[C@@H](Cc1c[nH]c2ccccc12)C(=O)N[C@@H](C)C(=O)N[C@H](C(=O)NCC(=O)N[C@@H](Cc1c[nH]cn1)C(=O)N[C@@H](CC(C)C)[C@@H](O)CC(=O)N[C@@H](CC(C)C)C(N)=O)C(C)C | ≥ 5 |  |  |  |  |  |  |  |  |  |  |  |  | 
 |  |  |  | CC[C@H](C)[C@@H]([C@@H](CC(=O)N1CCC[C@H]1[C@H](OC)[C@@H](C)C(=O)N[C@H](C)[C@@H](O)c1ccccc1)OC)N(C)C(=O)[C@@H](NC(=O)[C@H](C(C)C)N(C)C(=O)OCc1ccc(NC(=O)[C@H](CCCNC(N)=O)NC(=O)CNC(=O)[C@@H](CCC(=O)O)NC(=O)CCCCCN2C(=O)CC(SC[C@H](NC(C)=O)C(=O)NCCOCCOCCOCCOCCC(=O)N[C@H](Cc3ccccc3)C(=O)N[C@@H](CCC(N)=O)C(=O)N[C@@H](CC3=CNC4C=CC=CC34)C(=O)N[C@@H](C)C(=O)N[C@H](C(=O)NCC(=O)N[C@@H](Cc3c[nH]cn3)C(=O)N[C@@H](CC(C)C)[C@@H](O)CC(=O)N[C@@H](CC(C)C)C(N)=O)C(C)C)C2=O)cc1)C(C)C (some centres undefined) | 7.2 | 72.9 | 110 | 164 | 26.3 | 68.3 | Toxic | 885 | 83.5 | 42 | < 20 | Active | 428 | 131
